ChEMBL document CHEMBL2375300, “New potent calcimimetics: II. Discovery of benzothiazole trisubstituted ureas” (Bioorg Med Chem Lett, 2013)
Calls of active or inactive are those of the source. The rule behind the calls is not given here.

Tests used:
[1] = target: T1, Extracellular calcium-sensing receptor (Homo sapiens, UniProt P41180); experiment: Positive allosteric modulation of human CaSR expressed in CHO cells assessed as increase in intracellular calcium level after 5 hrs by luciferase reporter gene assay; type: functional, cell-based
T1 sequence (P41180 whole entry): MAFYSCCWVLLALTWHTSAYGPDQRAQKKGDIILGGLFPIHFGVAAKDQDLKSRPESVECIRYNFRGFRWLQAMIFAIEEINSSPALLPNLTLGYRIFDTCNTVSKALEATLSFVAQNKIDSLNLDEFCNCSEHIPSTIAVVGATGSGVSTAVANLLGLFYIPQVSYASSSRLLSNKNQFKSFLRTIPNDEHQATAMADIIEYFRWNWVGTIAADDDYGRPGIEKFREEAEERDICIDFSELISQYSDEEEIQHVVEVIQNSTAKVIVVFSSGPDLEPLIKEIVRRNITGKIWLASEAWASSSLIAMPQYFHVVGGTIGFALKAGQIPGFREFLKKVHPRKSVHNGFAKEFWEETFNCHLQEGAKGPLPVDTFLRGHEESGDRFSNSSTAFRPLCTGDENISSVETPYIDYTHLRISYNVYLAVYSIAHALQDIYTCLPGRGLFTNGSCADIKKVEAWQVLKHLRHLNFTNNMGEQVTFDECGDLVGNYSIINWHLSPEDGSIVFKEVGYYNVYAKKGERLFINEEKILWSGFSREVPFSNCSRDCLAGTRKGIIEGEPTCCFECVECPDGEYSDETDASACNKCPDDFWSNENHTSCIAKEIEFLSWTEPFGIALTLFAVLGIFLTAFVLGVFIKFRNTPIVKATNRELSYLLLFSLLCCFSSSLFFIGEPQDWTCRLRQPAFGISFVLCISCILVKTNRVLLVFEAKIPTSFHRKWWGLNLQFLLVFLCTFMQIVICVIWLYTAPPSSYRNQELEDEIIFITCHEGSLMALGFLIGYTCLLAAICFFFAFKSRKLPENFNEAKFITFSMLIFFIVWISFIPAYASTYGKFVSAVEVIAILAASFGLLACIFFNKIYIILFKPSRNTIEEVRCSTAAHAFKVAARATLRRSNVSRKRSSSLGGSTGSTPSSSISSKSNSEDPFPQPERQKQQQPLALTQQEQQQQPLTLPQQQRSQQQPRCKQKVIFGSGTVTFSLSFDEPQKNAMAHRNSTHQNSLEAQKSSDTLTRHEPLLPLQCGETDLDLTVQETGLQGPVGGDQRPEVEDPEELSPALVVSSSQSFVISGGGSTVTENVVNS
Method in brief: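 CHO cells stably transfected with human CaSR and a luciferase reporter (clone ET8-5-5) were seeded at 50K/well, grown 24 h, then serum-starved overnight. Cells were exposed for 5 h at 37 °C to compound dilutions crossed with a CaCl2 range, in HEPES pH 7.4 buffer with 0.3 mM CaCl2 baseline. Luminescence was read. EC50 was taken at 2 mM calcium, n ≥ 1.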

Rattus norvegicus [2] = experiment: Antihyperparathyroidism activity in Sprague-Dawley rat chronic renal failure model assessed as […] at 10 mg/kg/day, po administered for 2 months measured 24 hrs post last dose relative to vehicle-treated control; type: functional
Method in brief: (§1)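 Male Sprague–Dawley rats with 5/6 nephrectomy were dosed orally once daily at 10 or 30 mg/kg/day in 0.5% methylcellulose (5 mL/kg), or given vehicle. Dosing ran about 2 months, starting after a post-surgery untreated period. Rats were fasted and killed by decapitation 24 h after the last dose. Serum PTH was measured by rat IRMA and Ca by chemistry analyzer. n = 6–10, compared with CRF vehicle.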

Rattus norvegicus [3] = experiment: Toxicity in Sprague-Dawley rat chronic renal failure model assessed as decrease in serum calcium level at 10 mg/kg, po after 24 hrs; type: organism-based; parameters: dose 10 mg/kg, route oral; conditions: in vivo
Method in brief: (§2)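 One week later each received one oral gavage of 10 mg/kg in 0.5% methylcellulose (5 mL/kg), or vehicle alone. Rats were fasted 24 h before decapitation at 2, 6 or 24 h. Serum PTH was measured by rat IRMA, and Ca and P by chemistry analyzer. n = 9–12, ANOVA/t-test against CRF vehicle.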

[4] = AUC in Sprague-Dawley rat chronic renal failure model at 0.3 mg/kg, iv; type: ADME, organism-based; parameters: dose 0.3 mg/kg, route intravenous; conditions: in vivo
Method in brief: (§3)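 Single intravenous dose of 0.3 mg/kg given to chronic renal failure rats. AUC, Cmax, clearance, volume of distribution and half-life were derived from the plasma exposure.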

Rattus norvegicus [5] = experiment: Toxicity in Sprague-Dawley rat chronic renal failure model assessed as side effects at 10 to 30 mg/kg/day, po administered for 2 months measured 24 hrs post last dose; type: organism-based; parameters: route oral; conditions: in vivo
Method in brief: (§4)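 After an untreated interval, they were gavaged once daily with the dihydrochloride salt in 0.5% methylcellulose, or with vehicle at 5 mL/kg. Mortality and side effects were monitored during treatment. Rats were fasted 24 h, then decapitated, and the aorta was examined histologically for calcification.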

Rattus norvegicus [6] = experiment: Clearance in Sprague-Dawley rat at 0.3 mg/kg, iv; type: ADME, organism-based; parameters: dose 0.3 mg/kg, route intravenous; conditions: in vivo
Rattus norvegicus [7] = experiment: Toxicity in Sprague-Dawley rat chronic renal failure model assessed as aortic calcification at 10 to 30 mg/kg/day, po administered for 2 months measured 24 hrs post last dose by histological analysis; type: organism-based, Aorta; parameters: route oral; conditions: in vivo; method in brief: as §4
Rattus norvegicus [8] = experiment: Toxicity in Sprague-Dawley rat chronic renal failure model assessed as decrease in serum calcium level at 10 mg/kg/day, po administered for 2 months measured 24 hrs post last dose (reference value: 4%); type: organism-based; parameters: route oral; scale not given: the % may be the effect or the level left; conditions: in vivo, 30 mg/kg, in the assay text read “at 30 mg/kg/day” for “at 10 mg/kg/day”; method in brief: as §1
[9] = Metabolic stability in intestinal fluid (unknown origin) at pH 2 to 12; type: ADME; conditions: simulated gi fluid
[10] = Cmax in Sprague-Dawley rat chronic renal failure model at 0.3 mg/kg, iv; type: ADME, organism-based; parameters: dose 0.3 mg/kg, route intravenous; conditions: in vivo; method in brief: as §3
Rattus norvegicus [11] = experiment: Antihyperparathyroidism activity in Sprague-Dawley rat chronic renal failure model assessed as decrease in serum PTH level at 10 mg/kg, po after 2 hrs relative to vehicle-treated control; type: functional; parameters: scale not given: the % may be the effect or the level left; method in brief: as §2
[12] = Aqueous solubility of the compound at pH 2; type: physicochemical
Method in brief: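 Aqueous solubility measured at pH 2.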

[13] = Metabolic stability in serum (unknown origin) at pH 2 to 12; type: ADME
Rattus norvegicus [14] = experiment: Antihyperparathyroidism activity in Sprague-Dawley rat chronic renal failure model assessed as decrease in serum PTH level at 10 mg/kg, po after 6 hrs relative to vehicle-treated control; type: functional; parameters: scale not given: the % may be the effect or the level left; method in brief: as §2
[15] = Volume of distribution in Sprague-Dawley rat chronic renal failure model at 0.3 mg/kg, iv; type: ADME, organism-based; parameters: dose 0.3 mg/kg, route intravenous; conditions: in vivo; method in brief: as §3
[16] = Clearance in Sprague-Dawley rat chronic renal failure model at 0.3 mg/kg, iv; type: ADME, organism-based; parameters: dose 0.3 mg/kg, route intravenous; conditions: in vivo; method in brief: as §3
[17] = Half life in Sprague-Dawley rat chronic renal failure model at 0.3 mg/kg, iv; type: ADME, organism-based; parameters: dose 0.3 mg/kg, route intravenous; conditions: in vivo; method in brief: as §3
Rattus norvegicus [18] = experiment: Toxicity in Sprague-Dawley rat chronic renal failure model assessed as mortality at 10 to 30 mg/kg/day, po administered for 2 months measured 24 hrs post last dose; type: organism-based; parameters: route oral; conditions: in vivo; method in brief: as §4
Rattus norvegicus [19] = experiment: Antihyperparathyroidism activity in Sprague-Dawley rat chronic renal failure model assessed as […] at 30 mg/kg/day, po administered for 2 months measured 24 hrs post last dose relative to vehicle-treated control; type: functional; method in brief: as §1
Rattus norvegicus [20] = experiment: Antihyperparathyroidism activity in Sprague-Dawley rat chronic renal failure model assessed as decrease in serum PTH level at 10 mg/kg, po after 24 hrs relative to vehicle-treated control; type: functional; parameters: scale not given: the % may be the effect or the level left; method in brief: as §2
Rattus norvegicus [21] = experiment: Toxicity in Sprague-Dawley rat chronic renal failure model assessed as decrease in serum calcium level at 10 mg/kg/day, po administered for 2 months measured 24 hrs post last dose relative to vehicle-treated control; type: organism-based; parameters: route oral; conditions: in vivo; method in brief: as §1
[22] = target: T2, Extracellular calcium-sensing receptor (Homo sapiens) (UniProt P41180); experiment: Ratio of R-568 EC50 to compound EC50 for positive allosteric modulation of human CaSR
T2 sequence (whole entry): T1 sequence (P41180 whole entry)

Rattus norvegicus [23] = experiment: Antihyperparathyroidism activity in Sprague-Dawley rat chronic renal failure model assessed as increase in serum phosphorus level at 10 mg/kg, po after 24 hrs; type: functional, organism-based; parameters: dose 10 mg/kg; method in brief: as §2
Salmonella typhimurium = experiment: Genotoxicity in Salmonella typhimurium at 10 uM by Ames test; type: toxicity, organism-based; conditions: salmonella enterica subsp. enterica serovar typhimurium
[24] = target: Voltage-gated inwardly rectifying potassium channel KCNH2 (Homo sapiens, UniProt Q12809); experiment: Inhibition of human ERG at 10 uM
Sequence of Voltage-gated inwardly rectifying potassium channel KCNH2 (Q12809 whole entry): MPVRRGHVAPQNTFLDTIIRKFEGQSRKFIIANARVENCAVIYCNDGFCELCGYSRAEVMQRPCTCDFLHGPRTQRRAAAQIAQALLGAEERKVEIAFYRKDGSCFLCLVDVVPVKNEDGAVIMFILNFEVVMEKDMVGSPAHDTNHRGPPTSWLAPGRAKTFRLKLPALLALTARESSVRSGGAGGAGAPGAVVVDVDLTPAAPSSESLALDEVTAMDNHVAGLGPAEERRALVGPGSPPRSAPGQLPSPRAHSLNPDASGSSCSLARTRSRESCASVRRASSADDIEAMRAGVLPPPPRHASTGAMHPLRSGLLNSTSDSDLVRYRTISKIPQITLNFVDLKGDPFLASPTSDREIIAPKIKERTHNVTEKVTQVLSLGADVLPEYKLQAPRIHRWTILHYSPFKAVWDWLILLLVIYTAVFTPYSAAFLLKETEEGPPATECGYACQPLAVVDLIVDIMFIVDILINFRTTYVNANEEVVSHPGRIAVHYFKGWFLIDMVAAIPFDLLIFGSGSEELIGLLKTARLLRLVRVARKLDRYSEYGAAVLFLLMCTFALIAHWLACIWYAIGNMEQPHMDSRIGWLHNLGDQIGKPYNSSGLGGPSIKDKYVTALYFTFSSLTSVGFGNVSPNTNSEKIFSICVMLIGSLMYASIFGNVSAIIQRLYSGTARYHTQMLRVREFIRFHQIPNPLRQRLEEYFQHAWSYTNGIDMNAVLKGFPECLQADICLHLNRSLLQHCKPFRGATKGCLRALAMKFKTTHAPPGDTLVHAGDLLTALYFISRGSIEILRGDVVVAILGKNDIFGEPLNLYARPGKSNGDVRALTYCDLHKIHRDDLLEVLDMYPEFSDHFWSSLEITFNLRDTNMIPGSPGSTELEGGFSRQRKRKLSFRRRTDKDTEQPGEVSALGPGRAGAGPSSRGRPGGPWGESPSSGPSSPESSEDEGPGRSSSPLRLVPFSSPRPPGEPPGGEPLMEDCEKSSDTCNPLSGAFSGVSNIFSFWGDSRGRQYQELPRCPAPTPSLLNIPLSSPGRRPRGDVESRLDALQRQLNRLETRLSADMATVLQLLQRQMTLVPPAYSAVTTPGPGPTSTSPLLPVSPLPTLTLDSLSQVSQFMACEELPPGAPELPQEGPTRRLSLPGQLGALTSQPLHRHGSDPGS

SMILES	EC50 [1] [µM]	further results
COc1cccc2sc(NC(=O)N(CCC(c3ccccc3)c3ccccc3)CCN3CCOCC3)nc12	0.03	–
O=C(Nc1nccc(-c2nccs2)n1)N(CCC(c1ccccc1)c1ccccc1)CCN1CCOCC1	0.2	–
CCOc1ccc2nc(NC(=O)N(CCC(c3ccccc3)c3ccccc3)CCN3CCOCC3)sc2c1	1	–
O=C(Nc1nccs1)N(CCC(c1ccccc1)c1ccccc1)CCN1CCOCC1	0.3	–
O=C(Nc1nc2cc(Cl)ccc2o1)N(CCC(c1ccccc1)c1ccccc1)CCN1CCOCC1	0.08	–
O=C(O)c1ccc2nc(NC(=O)N(CCC(c3ccccc3)c3ccccc3)CCN3CCOCC3)sc2c1	0.1	–
Cn1c(NC(=O)N(CCC(c2ccccc2)c2ccccc2)CCN2CCOCC2)nc2ccccc21	0.15	–
CN(C)CCNC(=O)c1ccc2nc(NC(=O)N(CCC(c3ccccc3)c3ccccc3)CCN3CCOCC3)sc2c1	0.2	–
COC(=O)c1sccc1NC(=O)N(CCC(c1ccccc1)c1ccccc1)CCN1CCOCC1	0.4	–
CS(=O)(=O)c1ccc2nc(NC(=O)N(CCC(c3ccccc3)c3ccccc3)CCN3CCOCC3)sc2c1	0.08	–
COc1cc(C)nc(NC(=O)N(CCC(c2ccccc2)c2ccccc2)CCN2CCOCC2)n1	0.4	–
Cc1cccc2sc(NC(=O)N(CCC(c3ccccc3)c3ccccc3)CCN3CCOCC3)nc12	0.6	–
Cl.Cl.O=C(Nc1nc2ccccc2s1)N(CCC(c1ccccc1)c1ccccc1)CCN1CCOCC1	–	Activity (Rattus norvegicus [2]): -76%; Activity (Rattus norvegicus [3]): Non-toxic; AUC [4]: 162 ng·h/mL; Activity (Rattus norvegicus [5]): Non-toxic; clearance (Rattus norvegicus [6]): 82.7 mL/min/kg; Activity (Rattus norvegicus [7]): Non-toxic; Activity (Rattus norvegicus [8]): 9%; Stability [9]: Stable; Cmax [10]: 546 ng/mL; Activity (Rattus norvegicus [11]): 95%; solubility [12]: 300 µg/mL; Stability [13]: Stable; Activity (Rattus norvegicus [14]): -75%; Vd [15]: 5.17 L/kg; clearance [16]: 30.8 mL/min/kg; half-life [17]: 6.73 h; Activity (Rattus norvegicus [18]): Non-toxic; Activity (Rattus norvegicus [19]): -88%; Activity (Rattus norvegicus [20]): -49%; Activity (Rattus norvegicus [21]): Non-toxic
O=C(Nc1cnccn1)N(CCC(c1ccccc1)c1ccccc1)CCN1CCOCC1	0.45	–
O=C(Nc1nc2ccc(F)cc2s1)N(CCC(c1ccccc1)c1ccccc1)CCN1CCOCC1	0.2	–
CCOC(=O)c1ccc2nc(NC(=O)N(CCC(c3ccccc3)c3ccccc3)CCN3CCOCC3)sc2c1	0.2	–

SMILES	EC50 [1] [µM]	further results
O=C(Nc1cccnc1)N(CCC(c1ccccc1)c1ccccc1)CCN1CCOCC1	1	–
O=C(Nc1nc2ccc(CO)cc2s1)N(CCC(c1ccccc1)c1ccccc1)CCN1CCOCC1	0.08	–
Cc1cc(NC(=O)N(CCC(c2ccccc2)c2ccccc2)CCN2CCOCC2)no1	0.2	–
O=C(Nc1nc2ccccc2s1)N(CCC(c1ccccc1)c1ccccc1)CCN1CCOCC1 [listing 1 of 2 here]	–	Ratio EC50 [22]: 4; Activity (Rattus norvegicus [23]): Active
O=C(Nc1nc2ccccc2n1Cc1ccccc1)N(CCC(c1ccccc1)c1ccccc1)CCN1CCOCC1	0.3	–
Cc1noc(NC(=O)N(CCC(c2ccccc2)c2ccccc2)CCN2CCOCC2)c1C	1.7	–
Cc1ccc2nc(NC(=O)N(CCC(c3ccccc3)c3ccccc3)CCN3CCOCC3)sc2c1	0.03	–
O=C(Nc1nc2ccccc2s1)N(CCC(c1ccccc1)c1ccccc1)CCN1CCOCC1 [listing 2 of 2 here]	0.02	Activity (Salmonella typhimurium): Non-toxic; inhibition (INH) [24]: Active
CS(=O)(=O)Nc1ccc2nc(NC(=O)N(CCC(c3ccccc3)c3ccccc3)CCN3CCOCC3)sc2c1	0.03	–
O=C(Nc1nc2ccc(OC(F)(F)F)cc2s1)N(CCC(c1ccccc1)c1ccccc1)CCN1CCOCC1	0.09	–
O=C(Nc1nc2ccccc2[nH]1)N(CCC(c1ccccc1)c1ccccc1)CCN1CCOCC1	0.06	–
Cc1cc(C)nc(NC(=O)N(CCC(c2ccccc2)c2ccccc2)CCN2CCOCC2)c1	0.08	–
O=C(Nc1nc2c(Cl)cccc2s1)N(CCC(c1ccccc1)c1ccccc1)CCN1CCOCC1	0.02	–
CS(=O)(=O)Nc1ccc2sc(NC(=O)N(CCC(c3ccccc3)c3ccccc3)CCN3CCOCC3)nc2c1	0.03	–
O=C(Nc1nc2ccc(Cl)cc2s1)N(CCC(c1ccccc1)c1ccccc1)CCN1CCOCC1	0.06	–
COc1ccc2nc(NC(=O)N(CCC(c3ccccc3)c3ccccc3)CCN3CCOCC3)sc2c1	0.04	–
